The values that follow come from ChEMBL document CHEMBL1909500, “Synthesis and in vitro anticancer activity of 6,7-methylenedioxy (or 5-hydroxy-6-methoxy)-2-(substituted selenophenyl)quinolin-4-one analogs” (Eur J Med Chem, 2011).

A value given as a limit tells only on which side of the number the result lay.

The subject of one test is HL-60. In words: Cytotoxicity against human HL60 cells after 48 hrs by MTT assay. The format is functional, cell-based. As to conditions: HL-60, 48 h. A digest of the protocol: (§1)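 H460 or HL-60 cells were exposed to vehicle or compound for 48 h. Growth was read by MTT reduction at 570 nm, and IC50 was calculated.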
For the molecule `Oc1cc(-c2cccs2)nc2cc3c(cc12)OCO3`, half-maximal inhibition (IC50) required 1 µM.
Same read-out and setting: the figure for `O=c1cc(-c2ccc[se]2)[nH]c2cc3c(cc12)OCO3` is 0.5 µM.
In the case of `COc1ccc2[nH]c(-c3ccc[se]3)cc(=O)c2c1`, the IC50 (commonly the concentration needed to halve the response being measured) turned out to be 0.6 µM.
Same read-out and setting: under `COc1ccc2[nH]c(-c3ccc(C)[se]3)cc(=O)c2c1OC` stands 3.1 µM; under `O=c1cc(-c2ccoc2)[nH]c2cc3c(cc12)OCO3`, 3.4 µM.
On the same count and under the same terms, the figure for `Oc1cc(-c2ccco2)nc2cc3c(cc12)OCO3` is 6.8 µM; for `COc1ccc2[nH]c(-c3ccc(C)[se]3)cc(=O)c2c1O` it is 0.4 µM.
Molecule `COc1ccc2[nH]c(-c3ccc(C)[se]3)cc(=O)c2c1` showed an IC50 of 0.4 µM.
On the same count and under the same terms, under `Cc1ccc(-c2cc(=O)c3cc4c(cc3[nH]2)OCO4)o1` stands 4.3 µM; under `Cc1ccc(-c2cc(=O)c3cc4c(cc3[nH]2)OCO4)s1`, 0.3 µM; under `COc1ccc2[nH]c(-c3ccc[se]3)cc(=O)c2c1OC`, 7.7 µM.
Same read-out and setting: under `COc1ccc2[nH]c(-c3cc[se]c3)cc(=O)c2c1OC` stands 1.7 µM; under `O=c1cc(-c2cc[se]c2)[nH]c2cc3c(cc12)OCO3`, 0.9 µM.
On the same count and under the same terms, the figure for `COc1ccc2[nH]c(-c3cc[se]c3)cc(=O)c2c1O` is 0.4 µM; for `COc1ccc2[nH]c(-c3cc[se]c3)cc(=O)c2c1` it is 0.7 µM; for `O=c1cc(-c2ccsc2)[nH]c2cc3c(cc12)OCO3` it is 0.9 µM.
In turn, `COc1ccc2[nH]c(-c3ccc[se]3)cc(=O)c2c1O` came in with an IC50 of 1.1 µM.

The test system of the next test is NCI-H460. In words: Cytotoxicity against human H460 cells after 48 hrs by MTT assay. The format is functional, cell-based. The following applies: NCI-H460, 48 h. A digest of the protocol: as §1
For orientation: Tetrazolium dyes change colour on reduction, which living cells bring about.
The molecule `Oc1cc(-c2cccs2)nc2cc3c(cc12)OCO3` had an IC50 of 1 µM.
The same measure, in the same setting: under `O=c1cc(-c2ccc[se]2)[nH]c2cc3c(cc12)OCO3` stands 1 µM.
Same read-out and setting: under `COc1ccc2[nH]c(-c3ccc[se]3)cc(=O)c2c1` stands 2.4 µM; under `COc1ccc2[nH]c(-c3ccc(C)[se]3)cc(=O)c2c1OC`, > 50 µM.
Same read-out and setting: the figure for `O=c1cc(-c2ccoc2)[nH]c2cc3c(cc12)OCO3` is 15.8 µM.
Turning to `Oc1cc(-c2ccco2)nc2cc3c(cc12)OCO3`, the IC50 was > 15 µM.
Same read-out and setting: the figure for `COc1ccc2[nH]c(-c3ccc(C)[se]3)cc(=O)c2c1O` is 0.9 µM; for `COc1ccc2[nH]c(-c3ccc(C)[se]3)cc(=O)c2c1` it is 2 µM; for `Cc1ccc(-c2cc(=O)c3cc4c(cc3[nH]2)OCO4)o1` it is 9.8 µM.
Same read-out and setting: under `Cc1ccc(-c2cc(=O)c3cc4c(cc3[nH]2)OCO4)s1` stands 0.4 µM.
The same measure, in the same setting: the figure for `COc1ccc2[nH]c(-c3ccc[se]3)cc(=O)c2c1OC` is 91.5 µM; for `COc1ccc2[nH]c(-c3cc[se]c3)cc(=O)c2c1OC` it is 100 µM; for `O=c1cc(-c2cc[se]c2)[nH]c2cc3c(cc12)OCO3` it is 1.4 µM.
For `COc1ccc2[nH]c(-c3cc[se]c3)cc(=O)c2c1O`, half-maximal inhibition (IC50) was put at 0.8 µM.
The same measure, in the same setting: the figure for `COc1ccc2[nH]c(-c3cc[se]c3)cc(=O)c2c1` is 2.3 µM.
Same read-out and setting: under `O=c1cc(-c2ccsc2)[nH]c2cc3c(cc12)OCO3` stands 4.3 µM; under `COc1ccc2[nH]c(-c3ccc[se]3)cc(=O)c2c1O`, 0.4 µM.

Another test relates to Detroit 551. Nature of the test: Selectivity ratio of IC50 for human Detroit 551 cells to IC50 for human Hep3B cells.
Conditions: not given
On to `O=c1cc(-c2ccc[se]2)[nH]c2cc3c(cc12)OCO3`, for which the “Ratio IC50” value was 50.

Another test relates to Detroit 551. Nature of the test: Cytotoxicity against human Detroit 551 cells after 48 hrs by MTT assay. As to conditions: Detroit 551, 48 h. In kind it is cell-based. A digest of the protocol: (§2)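 Hep 3B (hepatoma) or Detroit 551 (normal skin) cells, grown at 37 °C and 5% CO₂ in DMEM with 10% FBS, penicillin/streptomycin and 1% L-glutamine, were used in log phase. Cells were exposed to vehicle or compound for 48 h. Growth was read by MTT reduction at 570 nm, and IC50 was calculated.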
In the case of `Oc1cc(-c2cccs2)nc2cc3c(cc12)OCO3`, the IC50 is > 5 µM.
Molecule `O=c1cc(-c2ccc[se]2)[nH]c2cc3c(cc12)OCO3` gave an IC50 of 50 µM.
The same measure, in the same setting: under `COc1ccc2[nH]c(-c3ccc[se]3)cc(=O)c2c1` stands > 10 µM; under `COc1ccc2[nH]c(-c3ccc(C)[se]3)cc(=O)c2c1OC`, > 50 µM.
As for `O=c1cc(-c2ccoc2)[nH]c2cc3c(cc12)OCO3`, the 50% inhibitory concentration (IC50) was > 25 µM.
The same measure, in the same setting: under `Oc1cc(-c2ccco2)nc2cc3c(cc12)OCO3` stands > 15 µM; under `COc1ccc2[nH]c(-c3ccc(C)[se]3)cc(=O)c2c1O`, > 50 µM.
On the same count and under the same terms, the figure for `COc1ccc2[nH]c(-c3ccc(C)[se]3)cc(=O)c2c1` is > 10 µM.
The same measure, in the same setting: under `Cc1ccc(-c2cc(=O)c3cc4c(cc3[nH]2)OCO4)o1` stands > 10 µM; under `Cc1ccc(-c2cc(=O)c3cc4c(cc3[nH]2)OCO4)s1`, > 5 µM.
Regarding `COc1ccc2[nH]c(-c3ccc[se]3)cc(=O)c2c1OC`, the IC50 is > 100 µM.
The same measure, in the same setting: the figure for `COc1ccc2[nH]c(-c3cc[se]c3)cc(=O)c2c1OC` is > 100 µM; for `O=c1cc(-c2cc[se]c2)[nH]c2cc3c(cc12)OCO3` it is > 10 µM.
Take `COc1ccc2[nH]c(-c3cc[se]c3)cc(=O)c2c1O`: the IC50 is > 100 µM.
On the same count and under the same terms, the figure for `COc1ccc2[nH]c(-c3cc[se]c3)cc(=O)c2c1` is > 10 µM; for `O=c1cc(-c2ccsc2)[nH]c2cc3c(cc12)OCO3` it is > 25 µM.
The same measure, in the same setting: under `COc1ccc2[nH]c(-c3ccc[se]3)cc(=O)c2c1O` stands 100 µM.

System in the next test: not listed separately
In words: Cytotoxicity against human Hep3B cells after 48 hrs by MTT assay. The format is functional, cell-based, Hep 3B2.
Conditions: not given
A digest of the protocol:
as §2
Regarding `Oc1cc(-c2cccs2)nc2cc3c(cc12)OCO3`, the midpoint of inhibition, the IC50, lay at 0.7 µM.
The same measure, in the same setting: the figure for `O=c1cc(-c2ccc[se]2)[nH]c2cc3c(cc12)OCO3` is 0.8 µM; for `COc1ccc2[nH]c(-c3ccc[se]3)cc(=O)c2c1` it is 3.2 µM; for `COc1ccc2[nH]c(-c3ccc(C)[se]3)cc(=O)c2c1OC` it is > 50 µM.
As for `O=c1cc(-c2ccoc2)[nH]c2cc3c(cc12)OCO3`, the IC50 is 9.6 µM.
The same measure, in the same setting: the figure for `Oc1cc(-c2ccco2)nc2cc3c(cc12)OCO3` is > 15 µM; for `COc1ccc2[nH]c(-c3ccc(C)[se]3)cc(=O)c2c1O` it is 0.8 µM; for `COc1ccc2[nH]c(-c3ccc(C)[se]3)cc(=O)c2c1` it is 3 µM.
Regarding `Cc1ccc(-c2cc(=O)c3cc4c(cc3[nH]2)OCO4)o1`, the IC50 was determined as 10 µM.
Still for that read-out and setting: the figure for `Cc1ccc(-c2cc(=O)c3cc4c(cc3[nH]2)OCO4)s1` is 0.7 µM; for `COc1ccc2[nH]c(-c3ccc[se]3)cc(=O)c2c1OC` it is > 100 µM.
`COc1ccc2[nH]c(-c3cc[se]c3)cc(=O)c2c1OC` gave an IC50 of 100 µM.
`O=c1cc(-c2cc[se]c2)[nH]c2cc3c(cc12)OCO3` yielded an IC50 of 0.8 µM.
On the same count and under the same terms, under `COc1ccc2[nH]c(-c3cc[se]c3)cc(=O)c2c1O` stands 0.3 µM; under `COc1ccc2[nH]c(-c3cc[se]c3)cc(=O)c2c1`, 3.7 µM; under `O=c1cc(-c2ccsc2)[nH]c2cc3c(cc12)OCO3`, 2.2 µM.
Regarding `COc1ccc2[nH]c(-c3ccc[se]3)cc(=O)c2c1O`, the midpoint of inhibition, the IC50, lay at 0.7 µM.

A further test concerns Detroit 551. In words: Selectivity ratio of IC50 for human Detroit 551 cells to IC50 for human H460 cells.
Conditions: not given
Regarding `O=c1cc(-c2ccc[se]2)[nH]c2cc3c(cc12)OCO3`, the “Ratio IC50” value was 50.
